From ChEMBL document CHEMBL3259662 (ACS Med Chem Lett, 2014)
In brackets after ≈: the same amount, converted by molar mass. Activity calls are given as the source filed them. No cut-off for these calls is given here. Peptide text beside a SMILES is read from it. * marks the point of attachment. Boc = CC(C)(C)OC(=O)*; NHBn = c1ccc(CN*)cc1

Tests used:
Candida albicans = assay: Antifungal activity against Candida albicans by CLSI method; type: functional, organism-based
Aspergillus fumigatus = assay: Antifungal activity against Aspergillus fumigatus by CLSI method; type: functional, organism-based
Escherichia coli = assay: Antibacterial activity against Escherichia coli ATCC 35218 after 16 to 20 hrs by CLSI method; type: functional, organism-based
Nakaseomyces glabratus = assay: Antifungal activity against Candida glabrata by CLSI method; type: functional, organism-based
Pichia kudriavzevii = assay: Antifungal activity against Candida krusei by CLSI method; type: functional, organism-based
Cryptococcus neoformans = assay: Antifungal activity against Cryptococcus neoformans ATCC 90113 after 70 to 74 hrs by CLSI method; type: functional, organism-based; conditions: for IC50 / MIC: Cryptococcus neoformans, ATCC 90113
Method in brief: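 Growth inhibition of C. neoformans per the CLSI protocol. […] MIC is the lowest test concentration with no detectable growth. MFC is the lowest concentration killing 100% of the organism.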

SK-MEL = assay: Cytotoxicity against human SK-MEL cells assessed as cell viability after 48 hrs by neutral red uptake assay; type: cell-based
Method in brief: (§1)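 Neutral red uptake assay in human cancer lines SK-MEL, KB, BT-549 and SK-OV-3 and in noncancerous mammalian kidney cells VERO and LLC-PK1. The highest tested concentration was 10 μg/mL.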

KB = assay: Cytotoxicity against human KB cells assessed as cell viability after 48 hrs by neutral red uptake assay; type: cell-based; method in brief: as §1
BT-549 = assay: Cytotoxicity against human BT549 cells assessed as cell viability after 48 hrs by neutral red uptake assay; type: cell-based; conditions: bt-549, 48 h; method in brief: as §1
SK-OV-3 = assay: Cytotoxicity against human SKOV3 cells assessed as cell viability after 48 hrs by neutral red uptake assay; type: cell-based; conditions: sk-ov-3, 48 h; method in brief: as §1
Vero = assay: Cytotoxicity against African green monkey Vero cells assessed as cell viability after 48 hrs by neutral red uptake assay; type: cell-based; conditions: chlorocebus sabaeus; method in brief: as §1
LLC-PK1 = assay: Cytotoxicity against pig LLC-PK1 cells assessed as cell viability after 48 hrs by neutral red uptake assay; type: cell-based, Sus scrofa; conditions: llc-pk1, 48 h; method in brief: as §1
[1] = Selectivity index, ratio of cytotoxicity for human SK-MEL cells to IC50 for Cryptococcus neoformans ATCC 90113; type: toxicity, cell-based; conditions: read-out: Selectivity Index
[2] = Selectivity index, ratio of cytotoxicity for human KB cells to IC50 for Cryptococcus neoformans ATCC 90113; type: toxicity, cell-based; conditions: read-out: Selectivity Index
[3] = Selectivity index, ratio of cytotoxicity for human BT549 cells to IC50 for Cryptococcus neoformans ATCC 90113; type: toxicity, cell-based, BT-549; conditions: read-out: Selectivity Index
[4] = Selectivity index, ratio of cytotoxicity for human SKOV3 cells to IC50 for Cryptococcus neoformans ATCC 90113; type: toxicity, cell-based, SK-OV-3; conditions: read-out: Selectivity Index
[5] = Selectivity index, ratio of cytotoxicity for African green monkey Vero cells to IC50 for Cryptococcus neoformans ATCC 90113; type: toxicity, cell-based; conditions: read-out: Selectivity Index
[6] = Selectivity index, ratio of cytotoxicity for pig LLC-PK1 cells to IC50 for Cryptococcus neoformans ATCC 90113; type: toxicity, cell-based; conditions: read-out: Selectivity Index
[7] = Retention time of the compound by reverse phase HPLC analysis; type: physicochemical
Method in brief: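 Reverse-phase HPLC on a C-18 column (25 cm × 4.6 mm, 5 μM) at 1 mL/min over 40 min. The gradient ran 85−5% with A = 0.1% TFA in H2O and B = 0.1% TFA in CH3CN. Detection was at 220 nm.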

IC50 (Cryptococcus neoformans) [µg/mL] | MIC (Cryptococcus neoformans) [µg/mL] | Structure (SMILES) | Activity (Candida albicans) | Activity (Aspergillus fumigatus) | Activity (Escherichia coli) | Activity (Nakaseomyces glabratus) | Activity (Pichia kudriavzevii) | MFC100 (Cryptococcus neoformans) [µg/mL] | Activity (SK-MEL) [µg/mL] | Activity (KB) [µg/mL] | Activity (BT-549) [µg/mL] | Activity (SK-OV-3) [µg/mL] | Activity (Vero) [µg/mL] | Activity (LLC-PK1) [µg/mL] | selectivity ratio [1] | selectivity ratio [2] | selectivity ratio [3] | selectivity ratio [4] | selectivity ratio [5] | selectivity ratio [6] | also measured
5.35 (≈ 8.15 µM) | 10 (≈ 15.2 µM) | CC(C)(C)OC(=O)N[C@@H](CCCNC(=N)N)C(=O)N[C@@H](Cc1c[nH]cn1)C(=O)N[C@@H](CCCNC(=N)N)C(=O)NCc1ccccc1 (Boc-Arg-His-Arg-NHBn) | inactive | inactive | inactive | inactive | inactive | 10 (≈ 15.2 µM) | > 10 | > 10 | > 10 | > 10 | > 10 | > 10 | > 1.8 | > 1.8 | > 1.8 | > 1.8 | > 1.8 | > 1.8 | Retention_time [7]: 16.41 min
0.8 (≈ 1.09 µM) | 1.25 (≈ 1.7 µM) | COC(=O)[C@H](CCCNC(=N)N)NC(=O)[C@H](Cc1c[nH]c(-c2ccc(-c3ccccc3)cc2)n1)NC(=O)[C@H](CCCNC(=N)N)NC(=O)OC(C)(C)C | inactive | inactive | inactive | inactive | inactive | 1.25 (≈ 1.7 µM) | > 10 | > 10 | > 10 | > 10 | > 10 | > 10 | > 12.5 | > 12.5 | > 12.5 | > 12.5 | > 12.5 | > 12.5 | Retention_time [7]: 18.64 min
4.06 (≈ 5.9 µM) | 5 (≈ 7.27 µM) | COC(=O)[C@H](CCCNC(=N)N)NC(=O)[C@H](Cc1c[nH]c(-c2ccc(OC)cc2)n1)NC(=O)[C@H](CCCNC(=N)N)NC(=O)OC(C)(C)C | inactive | inactive | inactive | inactive | inactive | 5 (≈ 7.27 µM) | > 10 | > 10 | > 10 | > 10 | > 10 | > 10 | > 2.5 | > 2.5 | > 2.5 | > 2.5 | > 2.5 | > 2.5 | Retention_time [7]: 13.59 min

Further lines, the compound ahead of its results:

Structure (SMILES) | IC50 (Cryptococcus neoformans) [µg/mL] | MIC (Cryptococcus neoformans) [µg/mL] | Activity (Candida albicans) | Activity (Aspergillus fumigatus) | Activity (Escherichia coli) | Activity (Nakaseomyces glabratus) | Activity (Pichia kudriavzevii) | MFC100 (Cryptococcus neoformans) [µg/mL] | Activity (SK-MEL) [µg/mL] | Activity (KB) [µg/mL] | Activity (BT-549) [µg/mL] | Activity (SK-OV-3) [µg/mL] | Activity (Vero) [µg/mL] | Activity (LLC-PK1) [µg/mL] | selectivity ratio [1] | selectivity ratio [2] | selectivity ratio [3] | selectivity ratio [4] | selectivity ratio [5] | selectivity ratio [6] | also measured
C[C@@H]1[C@H](O)[C@@H](C)/C=C/C=C/C=C/C=C/C=C/C=C/C=C/[C@H](O[C@@H]2O[C@H](C)[C@@H](O)[C@H](N)[C@@H]2O)C[C@@H]2O[C@](O)(C[C@@H](O)C[C@@H](O)[C@H](O)CC[C@@H](O)C[C@@H](O)CC(=O)O[C@H]1C)C[C@H](O)[C@H]2C(=O)O [AMPHOTERICIN B] | – | 1.25 (≈ 1.35 µM) | – | – | – | – | – | 1.25 (≈ 1.35 µM) | – | – | – | – | – | – | – | – | – | – | – | – | –
COC(=O)[C@H](CCCNC(=N)N)NC(=O)[C@H](Cc1c[nH]c(-c2ccc(OC)cc2)n1)NC(=O)[C@@H](N)CCCNC(=N)N | 3.93 (≈ 6.69 µM) | 5 (≈ 8.51 µM) | inactive | inactive | inactive | inactive | inactive | 5 (≈ 8.51 µM) | > 10 | > 10 | > 10 | > 10 | > 10 | > 10 | > 2.5 | > 2.5 | > 2.5 | > 2.5 | > 2.5 | > 2.5 | –
COC(=O)[C@H](CCCNC(=N)N)NC(=O)[C@H](Cc1c[nH]c(-c2ccc(-c3ccccc3)cc2)n1)NC(=O)[C@@H](N)CCCNC(=N)N | 0.59 (≈ 0.931 µM) | 1.25 (≈ 1.97 µM) | inactive | inactive | inactive | inactive | inactive | 1.25 (≈ 1.97 µM) | > 10 | > 10 | > 10 | > 10 | > 10 | > 10 | > 16.9 | > 16.9 | > 16.9 | > 16.9 | > 16.9 | > 16.9 | –
COC(=O)[C@H](CCCNC(=N)N)NC(=O)[C@H](Cc1c[nH]c(-c2ccc(C(C)(C)C)cc2)n1)NC(=O)[C@@H](N)CCCNC(=N)N | 0.61 (≈ 0.994 µM) | 1.25 (≈ 2.04 µM) | inactive | inactive | inactive | inactive | inactive | 1.25 (≈ 2.04 µM) | > 10 | > 10 | > 10 | > 10 | > 10 | > 10 | > 16.3 | > 16.3 | > 16.3 | > 16.3 | > 16.3 | > 16.3 | –
N=C(N)NCCC[C@H](NC(=O)[C@H](Cc1c[nH]c(-c2ccccc2)n1)NC(=O)[C@@H](N)CCCNC(=N)N)C(=O)NCc1ccccc1 | 0.73 (≈ 1.15 µM) | 1.25 (≈ 1.98 µM) | inactive | inactive | inactive | inactive | inactive | 1.25 (≈ 1.98 µM) | > 10 | > 10 | > 10 | > 10 | > 10 | > 10 | > 13.7 | > 13.7 | > 13.7 | > 13.7 | > 13.7 | > 13.7 | –
Cc1ccc(-c2nc(C[C@H](NC(=O)[C@@H](N)CCCNC(=N)N)C(=O)N[C@@H](CCCNC(=N)N)C(=O)NCc3ccccc3)c[nH]2)cc1 | 0.35 (≈ 0.541 µM) | 0.63 (≈ 0.974 µM) | inactive | inactive | inactive | inactive | inactive | 10 (≈ 15.5 µM) | > 10 | > 10 | > 10 | > 10 | > 10 | > 10 | > 28.6 | > 28.6 | > 28.6 | > 28.6 | > 28.6 | > 28.6 | –
